DUSP1 inh – blocks human MKP-1 phosphatase activity. P28562. inhibition, %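 (compounds tested at a single concentration somewhere between 10 and 100 µM)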. actives 0.15% (n = 65,000). recombinant MKP-1, OMFP hydrolysis fluorescence. AID 374;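 active = inhibition above about 50%, limit read from the data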;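 note: 0% = DMSO max control wells and 100% = wells with enzyme stopped by NaOH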
Cdc25B inh – inhibitors of human Cdc25B phosphatase; actives 0.1% (n = 65,000); inhibition, %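 (compounds tested at 10 µM final in the well)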; recombinant Cdc25B, OMFP fluorescence Ex485/Em525; P30305; in the data active = inhibition above about 50%
Target sequence (P30305 whole entry, looked up): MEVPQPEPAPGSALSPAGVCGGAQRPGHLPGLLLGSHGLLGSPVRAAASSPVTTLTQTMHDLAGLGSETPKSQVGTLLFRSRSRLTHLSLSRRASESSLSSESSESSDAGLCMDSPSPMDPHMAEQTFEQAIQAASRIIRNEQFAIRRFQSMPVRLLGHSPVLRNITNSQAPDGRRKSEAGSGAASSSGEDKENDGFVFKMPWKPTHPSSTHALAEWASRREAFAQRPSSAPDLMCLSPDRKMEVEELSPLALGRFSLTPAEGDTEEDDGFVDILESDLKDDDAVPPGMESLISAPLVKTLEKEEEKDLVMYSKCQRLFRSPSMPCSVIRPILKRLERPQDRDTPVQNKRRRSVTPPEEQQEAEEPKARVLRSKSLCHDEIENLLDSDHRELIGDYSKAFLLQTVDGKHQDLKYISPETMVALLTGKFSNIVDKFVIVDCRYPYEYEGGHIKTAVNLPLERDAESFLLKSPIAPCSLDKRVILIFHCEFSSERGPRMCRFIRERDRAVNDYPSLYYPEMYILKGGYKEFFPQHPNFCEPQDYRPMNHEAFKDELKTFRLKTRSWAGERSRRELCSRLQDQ
M1 antagonist – M1 muscarinic receptor (rat) antagonism | B-score at 10 µM | CHO-M1 cells, Fluo-4 calcium, ACh EC80 antagonist mode; hits give low values | P08482 | actives 3.4% (n = 64,000) | AID 628;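 active = calcium fluorescence response, raw or row-and-column corrected B-score, differing from the plate sample mean either way at a set confidence level, mostly lower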
M1 agonist – activates the M1 muscarinic receptor. CHO-M1 cells, Fluo-4 calcium fluorescence, agonist mode; hits give high values. B-score at 10 µM. actives 3% (n = 64,000);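 active = fluorescence rise, raw or as B-score row- and column-corrected plate score, outside the 99.7% band of its plate's samples, either direction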
HEK293 NFkB inh – lowers PMA/ionomycin-induced NF-kB signal in HEK293 cells; inhibition, % at 3 µM; AID 465; actives 0.21% (n = 62,000); HEK-293 NF-kB luciferase reporter, luminescence;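 active = inhibition above the mean of all tested compounds plus 3 SD, cut at about 40% in these data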;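 note: 0% = stimulated DMSO wells and 100% = 10 µM reference inhibitor 5653914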
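System: NF-kB luciferase reporter HEK-293 cells | Replication: Single test | Control set: DMSO vs reference inhibitor | Evaluation: % inhibition | Schedule: 1 h pretreatment, 16 h stimulation, 37 °C | Probe or stimulus: PMA with ionomycin | Compound dosing: One dose, 3 µM | Detection: Luciferase luminescence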
HER2 expr 66K – lowers expression of human Her2 kinase. P04626. SKBR-3 HER2 protein level, AlphaScreen, 18-24 h; hits give low values. HER2 level % of control, % at 10 µM. actives 0.69% (n = 65,000);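 active = HER2 level under 5% of the carrier-only control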;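 note: 100% = DMSO carrier and 0% = 500 nM PU-H71 HSP90 inhibitor; lower value means stronger loss of Her2 protein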
M1 antag confirm – M1 muscarinic receptor (rat) antagonism, confirmed; shares compounds with M1 antagonist; CHO-M1 cells, Fluo-4 calcium, ACh EC80 antagonism; hits give low values; calcium response (max-min fluorescence) at 10 µM; actives 43% (n = 1,700); AID 677;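 active = calcium response below the same-plate mean of wells given acetylcholine alone at its 80%-effect dose, minus 3 SD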;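 note: raw fluorescence intensity difference in arbitrary instrument units and not normalized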
mGluR4 antag – selectivity test for M1 antagonists: human mGluR4 receptor; shares compounds with M1 antagonist; CHO-mGluR4 calcium flux, Fluo-4 fluorescence, glutamate EC80; hits give low values; fluorescence response (max-min) at 10 µM; actives 0.9% (n = 1,700);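 active = fluorescence response below the plate's average for near-maximal glutamate wells, less 3 SD of those wells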;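 note: raw unnormalized fluorescence span taken in the window right after glutamate addition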
Active calls of the source: *. The list is not random: actives were taken first. Their share in the collection is about 6.8%.

Cc1ccc(-c2nnc(N3CCN(C(=O)CSc4ncn[nH]4)CC3)c3ccccc23)cc1 was read as DUSP1 inh 7, Cdc25B inh -5, M1 antagonist -2.9*, M1 agonist 0.97, HEK293 NFkB inh 19, HER2 expr 66K 108, M1 antag confirm 484 and mGluR4 antag 225.
O=C(CSc1nc2c(c(=O)[nH]1)CCCC2)Nc1ccc(Cl)cc1F was read as DUSP1 inh 2, Cdc25B inh 0, M1 antagonist 0.49, M1 agonist 2.2, HEK293 NFkB inh 5 and HER2 expr 66K 121.
Cc1ccc(-c2nc3ncccc3o2)cc1NC(=O)c1cc2ccccc2o1 was read as DUSP1 inh 22, Cdc25B inh 1, M1 antagonist -0.5, M1 agonist 1.8, HEK293 NFkB inh 15 and HER2 expr 66K 116.
CC(C)N1C(=O)C2ON(c3ccccc3)C(c3cccs3)C2C1=O (configuration not stated) was read as DUSP1 inh -19, Cdc25B inh -1, M1 antagonist -3.8*, M1 agonist -0.055, HEK293 NFkB inh 7, HER2 expr 66K 139, M1 antag confirm 542 and mGluR4 antag 243.
`CN(C)c1ccc(NC(=O)CN2CCN(CC(=O)Nc3ccc(F)cc3)CC2)cc1` gave DUSP1 inh 17, Cdc25B inh -19, M1 antagonist -4.6*, M1 agonist -0.73, HEK293 NFkB inh 2, HER2 expr 66K 99, M1 antag confirm 718 and mGluR4 antag 263.
Screening COc1ccc(S(=O)(=O)Nc2ccc(S(=O)(=O)Nc3nc(C)cc(C)n3)cc2)cc1OC returned DUSP1 inh -6, Cdc25B inh -2, M1 antagonist -0.12, M1 agonist -0.42, HEK293 NFkB inh 18 and HER2 expr 66K 115.
Screening CCOc1ccc(S(=O)(=O)N(C)C)cc1-c1nc2c(C(C)(C)C)nn(C)c2c(=O)[nH]1 returned DUSP1 inh -3, Cdc25B inh 5, M1 antagonist 0.38, M1 agonist -0.0043 and HER2 expr 66K 88.
`COc1ccccc1NC(=O)C(C)NS(=O)(=O)c1ccc(Cl)cc1` (configuration not stated) gave DUSP1 inh -9, Cdc25B inh 1, M1 antagonist 1.6, M1 agonist 0.46, HEK293 NFkB inh -6 and HER2 expr 66K 90.
For Cc1ccc2c(CC(=O)Nc3ccc(N4CCN(C)CC4)cc3C)coc2c1 the results were DUSP1 inh 32, Cdc25B inh 4, M1 antagonist -3.2*, M1 agonist -1.4, HEK293 NFkB inh -4, HER2 expr 66K 63, M1 antag confirm 334* and mGluR4 antag 247.
For CC1(C)CC2CC(C)(CN2C(=O)C23CCC(C)(C(=O)O2)C3(C)C)C1 (configuration not stated) the results were DUSP1 inh 3, Cdc25B inh -11, M1 antagonist -0.2, M1 agonist 0.55, HEK293 NFkB inh 16 and HER2 expr 66K 91.
Screening Cc1cc2ccccc2c(=O)n1CC(=O)NCC(=O)N1CCCC1 returned DUSP1 inh 4, Cdc25B inh -15, M1 antagonist -1.4, M1 agonist 0.45, HEK293 NFkB inh 9 and HER2 expr 66K 80.
`Cc1onc(-c2c(Cl)cccc2Cl)c1C(=O)Nc1ccc2c(c1)OCCO2` gave DUSP1 inh 6, Cdc25B inh -3, M1 antagonist -3.1*, M1 agonist -0.63, HEK293 NFkB inh 6, HER2 expr 66K 85, M1 antag confirm 424* and mGluR4 antag 235.
`O=C(CN1CCCC1)N1CCCc2c1c(=O)oc1ccc(OCc3ccccc3)cc21` gave DUSP1 inh 5, Cdc25B inh 7, M1 antagonist -2.5*, M1 agonist -0.24, HEK293 NFkB inh 6, HER2 expr 66K 80, M1 antag confirm 384* and mGluR4 antag 191.
`Clc1ccccc1OCCCCn1ccnc1` gave DUSP1 inh -8, Cdc25B inh 1, M1 antagonist 0.31, M1 agonist 2.2, HEK293 NFkB inh -8 and HER2 expr 66K 104.
For CCN1CCN(C(=O)c2oc(=O)c3ccccc3c2-c2ccc(C)cc2)CC1 the results were DUSP1 inh -1, Cdc25B inh -5, M1 antagonist -1.8*, M1 agonist 0.32, HEK293 NFkB inh 8, HER2 expr 66K 104, M1 antag confirm 320* and mGluR4 antag 212.
`c1coc(C2Nc3cccc4cccc(c34)N2)c1` gave DUSP1 inh 27, Cdc25B inh 21, M1 antagonist -2.2*, M1 agonist 0.25, HEK293 NFkB inh 15, HER2 expr 66K 65, M1 antag confirm 602 and mGluR4 antag 249.
Screening CC(=O)C1=C(C)N=c2s/c(=C/c3ccc4c(c3)OCO4)c(=O)n2C1c1ccc(N(C)C)cc1 (configuration not stated) returned DUSP1 inh 22, Cdc25B inh -14, M1 antagonist 0.52, M1 agonist -1.9, HEK293 NFkB inh 20 and HER2 expr 66K 58.
`N#CCSc1nnc(Cc2ccc3c(c2)OCO3)o1` gave DUSP1 inh -2, Cdc25B inh -6, M1 antagonist 0.037, M1 agonist -1.4, HEK293 NFkB inh 7 and HER2 expr 66K 92.
`CCC1(C)Cc2c(sc3c2c(=O)n(C)c2nnc(SCc4ccccc4)n32)CO1` (configuration not stated) gave DUSP1 inh -22, Cdc25B inh -15, M1 antagonist 0.15, M1 agonist -0.003 and HER2 expr 66K 132.
For Cc1cccc(N2CCN(C(=O)COc3cc(=O)n(C)c4ccccc34)CC2)c1C the results were DUSP1 inh 37, Cdc25B inh -12, M1 antagonist -1.1, M1 agonist -0.11, HEK293 NFkB inh 4 and HER2 expr 66K 88.
`CCCCOc1ccc(C(=O)OC2CC(C)N(C)CC2C)cc1` (configuration not stated) gave DUSP1 inh -21, Cdc25B inh 7, M1 antagonist -13*, M1 agonist -0.025, HER2 expr 66K 106, M1 antag confirm 44* and mGluR4 antag 241.
O=C(CCN1CCc2ccccc2C1)Nc1cccc(F)c1 was read as DUSP1 inh -5, Cdc25B inh -10, M1 antagonist -1*, M1 agonist 0.67, HEK293 NFkB inh 7, HER2 expr 66K 96, M1 antag confirm 601 and mGluR4 antag 250.
Screening O=C(NC1CCCCCCC1)c1ccc2c(c1)N(Cc1ccc(F)cc1)C(=O)CS2=O (configuration not stated) returned DUSP1 inh inconclusive, Cdc25B inh -5, M1 antagonist -0.055, M1 agonist 0.34, HEK293 NFkB inh 8 and HER2 expr 66K 72.
For C=C(C)Cn1c(CCCNC(=O)CCC)nc2ccccc21 the results were DUSP1 inh 5, Cdc25B inh -16, M1 antagonist -0.91, M1 agonist 0.0018, HEK293 NFkB inh 8 and HER2 expr 66K 64.

Compound activity deposited in PubChem BioAssay by several laboratories.
